Experiments:
Format in all cases: functional, cell-based
[1] = test system: UACC-903; test: Antiproliferative activity against human UACC-903 cells harboring BRAF V600E mutant after 24 hrs by MTT assay; conditions: UACC-903, 24 h
Procedure, shortened: (§1)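 MTT viability in melanoma lines grown in DMEM with 10% FBS and pen/strep at 37 °C, 5% CO2. 3000 cells/well, settled overnight, then exposed to compound (0 to 50 µM) in triplicate for 24, 48 or 72 h. MTT (5.0 mg/mL solution) added 3 h before termination. IC50 from non-linear regression (variable slope), mean ± SD.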

[2] = test system: UACC-903; test: Antiproliferative activity against human UACC-903 cells harboring BRAF V600E mutant after 48 hrs by MTT assay; conditions: UACC-903, 48 h; procedure, shortened: as §1
[3] = test system: UACC-903; test: Antiproliferative activity against human UACC-903 cells harboring BRAF V600E mutant after 72 hrs by MTT assay; conditions: UACC-903, 72 h; procedure, shortened: as §1
[4] = Antiproliferative activity against human 1205 Lu cells harboring BRAF V600E mutant after 24 hrs by MTT assay; procedure, shortened: as §1
[5] = Antiproliferative activity against human 1205 Lu cells harboring BRAF V600E mutant after 48 hrs by MTT assay; procedure, shortened: as §1
[6] = Antiproliferative activity against human 1205 Lu cells harboring BRAF V600E mutant after 72 hrs by MTT assay; procedure, shortened: as §1
[7] = Antiproliferative activity against human A375M cells harboring BRAF V600E mutant after 24 hrs by MTT assay; procedure, shortened: as §1
[8] = Antiproliferative activity against human A375M cells harboring BRAF V600E mutant after 48 hrs by MTT assay; procedure, shortened: as §1
[9] = Antiproliferative activity against human A375M cells harboring BRAF V600E mutant after 72 hrs by MTT assay; procedure, shortened: as §1
[10] = test system: CHL-1; test: Antiproliferative activity against human CHL-1 cells harboring wild type BRAF after 24 hrs by MTT assay; conditions: CHL-1, 24 h; procedure, shortened: as §1
[11] = test system: CHL-1; test: Antiproliferative activity against human CHL-1 cells harboring wild type BRAF after 48 hrs by MTT assay; conditions: CHL-1, 48 h; procedure, shortened: as §1
[12] = test system: CHL-1; test: Antiproliferative activity against human CHL-1 cells harboring wild type BRAF after 72 hrs by MTT assay; conditions: CHL-1, 72 h; procedure, shortened: as §1

Compound	IC50 [1] [µM]	IC50 [2] [µM]	IC50 [3] [µM]	IC50 [4] [µM]	IC50 [5] [µM]	IC50 [6] [µM]	IC50 [7] [µM]	IC50 [8] [µM]	IC50 [9] [µM]	IC50 [10] [µM]	IC50 [11] [µM]	IC50 [12] [µM]
O=C1c2cccc3cc([N+](=O)[O-])cc(c23)C(=O)N1CCN=C=[Se]	21.6	14.4	15.9	21.6	19.9	20.3	24.8	21	24	15.3	12.6	11
O=C1c2cccc3cccc(c23)C(=O)N1CCCCN=C=[Se]	13.1	9.2	12	13.1	15.9	15.4	19.4	21	28.4	9.7	8	8.9
O=C1c2cccc3cccc(c23)C(=O)N1CCN=C=[Se]	6.3	5.5	5.9	11	10.7	9.4	9.7	7.8	8	6.3	6.8	7.6
CCCS(=O)(=O)Nc1ccc(F)c(C(=O)c2c[nH]c3ncc(-c4ccc(Cl)cc4)cc23)c1F [VEMURAFENIB]	> 50	12.3	2.7	> 50	7.6	2	> 50	2.05	0.5	> 50	20	12.7

Reference: ChEMBL document CHEMBL4033667, “Design, synthesis, and identification of a novel napthalamide-isoselenocyanate compound NISC-6 as a dual Topoisomerase-IIα and Akt pathway inhibitor, and evaluation of its anti-melanoma activity” (Eur J Med Chem, 2017)
